TRPC6 inhibitor – blocks the mouse TRPC6 cation channel; Q61143; HEK293-TRPC6, membrane potential dye, ACh-evoked depolarization; stronger effect = lower value; B-score at 10 µM; 310,000 tested, 1.1% active; AID 2553;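 active = B-score under library mean minus 3 SD, initial fluorescence not abnormally high, positive integrated signal ratio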;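 also: B-score derived from integrated fluorescence ratio over the kinetic read; more negative B-score means stronger inhibition of depolarization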
TRPC6 activator – activates the mouse TRPC6 cation channel. Q61143. HEK293-TRPC6 membrane potential dye fluorescence; stronger effect = higher value. B-score at 10 µM. 310,000 tested, 0.13% active. AID 2550;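 active = B-score of the integrated fluorescence ratio above library mean plus 3 SD, and starting fluorescence ratio within library mean plus 5 SD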;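 also: higher score means more depolarization so channel activation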
TRPC4 agonist – opens the mouse TRPC4 cation channel | Q9QUQ5 | B-score at 10 µM | 310,000 tested, 0.49% active | AID 2237 | HEK293 TRPC4beta/mu-opioid, Fluo4 calcium fluorescence; stronger effect = higher value;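 active = B-score above 5 SD of library B-scores, and initial fluorescence ratio not above library mean plus 5 SD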;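 also: positive B-score marks a calcium rise read as TRPC4 activation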
Target sequence (Q9QUQ5 whole entry, looked up): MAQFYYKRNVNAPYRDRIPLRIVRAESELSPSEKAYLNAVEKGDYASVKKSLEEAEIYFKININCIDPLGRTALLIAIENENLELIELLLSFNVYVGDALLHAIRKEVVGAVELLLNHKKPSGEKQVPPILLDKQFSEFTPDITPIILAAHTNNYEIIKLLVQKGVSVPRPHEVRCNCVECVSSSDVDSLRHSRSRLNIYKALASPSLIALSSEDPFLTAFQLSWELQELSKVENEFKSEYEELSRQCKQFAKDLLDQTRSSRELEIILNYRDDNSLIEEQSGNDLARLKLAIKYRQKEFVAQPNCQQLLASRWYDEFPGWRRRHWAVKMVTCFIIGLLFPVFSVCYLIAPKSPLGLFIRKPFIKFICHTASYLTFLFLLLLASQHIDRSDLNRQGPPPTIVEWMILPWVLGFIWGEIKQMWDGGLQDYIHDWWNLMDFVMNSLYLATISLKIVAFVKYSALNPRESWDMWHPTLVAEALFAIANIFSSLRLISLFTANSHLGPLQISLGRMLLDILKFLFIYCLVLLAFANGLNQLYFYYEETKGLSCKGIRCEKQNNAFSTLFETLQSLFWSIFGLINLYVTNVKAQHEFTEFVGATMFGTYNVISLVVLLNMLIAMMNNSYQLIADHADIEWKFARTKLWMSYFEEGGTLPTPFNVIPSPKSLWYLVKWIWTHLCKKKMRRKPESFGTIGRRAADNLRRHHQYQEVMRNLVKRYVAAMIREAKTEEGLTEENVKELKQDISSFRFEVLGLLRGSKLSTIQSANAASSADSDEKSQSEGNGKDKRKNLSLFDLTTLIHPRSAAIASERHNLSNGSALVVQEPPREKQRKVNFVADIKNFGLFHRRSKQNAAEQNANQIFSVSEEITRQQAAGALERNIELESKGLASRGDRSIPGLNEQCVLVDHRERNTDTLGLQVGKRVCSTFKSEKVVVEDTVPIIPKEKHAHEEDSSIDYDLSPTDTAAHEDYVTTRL
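Assay system: HEK293 cells stably co-expressing mouse TRPC4beta and mu-opioid receptor / Timing: Fluo4 dye loading 45 min at room temperature, 110 s recording / Signal: Fluo4 calcium-sensitive dye fluorescence, kinetic, 1 Hz baseline / Read-out: integrated baseline-normalised fluorescence ratio, converted to per-well B score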
TRPC4 potent – TRPC4 (mouse) allosteric potentiation; Q9QUQ5; HEK293 TRPC4beta/mu-opioid, DAMGO EC20, Fluo-4 Ca2+ flux; stronger effect = higher value; B-score at 10 µM; 310,000 tested, 0.42% active; AID 2227;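 active = B-score of calcium response area above 5 SD of library B-scores, with initial fluorescence ratio within 5 SD of library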;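 also: B-score of integrated fluorescence ratio over time as area under calcium response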
TRPC4 inh – inhibitors of mouse TRPC4 channel. 300,000 tested, 0.39% active. B-score at 10 µM. HEK293 TRPC4beta/mu-opioid, DAMGO-evoked Fluo4 calcium flux; stronger effect = lower value;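 active = B-score over 3 SD under the library average, no early fluorescence shift, positive overall ratio signal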
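Test system – stable TRPC4beta/mu-opioid receptor HEK293 cells · Probe or stimulus – DAMGO, a submaximal dose followed by a maximal one · Dosing – one concentration per compound · Signal – Fluo4 calcium fluorescence by kinetic imaging, 5 s 1 Hz baseline · Evaluation – per-well B score of integrated baseline-normalized Fluo4 ratio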
* marks the source's active call; other numbers are inactive results. Hits are enriched below; roughly 2.3% of the tested compounds scored in any of these assays.

For O=C1C=C(O)CC(c2ccc(Cl)cc2)C1 (centres undefined) the results were TRPC6 inhibitor inactive, TRPC6 activator inactive, TRPC4 agonist inactive, TRPC4 potent inactive and TRPC4 inh inactive.
O=C(COc1ccc([N+](=O)[O-])cc1)NNC(=O)Nc1cccc(F)c1 was read as TRPC6 inhibitor inactive, TRPC6 activator inactive, TRPC4 agonist inactive, TRPC4 potent inactive and TRPC4 inh inactive.
`N#Cc1ncc(-c2ccc3c(c2)OCCOCCOCCOCCOCCO3)nc1C#N` gave TRPC6 inhibitor inactive, TRPC6 activator inactive, TRPC4 agonist inactive, TRPC4 potent inactive and TRPC4 inh -6*.
Fc1ccc(-n2cc(-c3ccccc3)c3c(N4CCOCC4)ncnc32)cc1 was read as TRPC6 inhibitor inactive, TRPC6 activator inactive, TRPC4 agonist inactive, TRPC4 potent 15* and TRPC4 inh inactive.
`COc1ccc2c(c1)sc(N)[n+]2Cc1cc(C)cc2cccnc12` gave TRPC6 inhibitor inactive, TRPC6 activator inactive, TRPC4 agonist inactive, TRPC4 potent inactive and TRPC4 inh -5*.
`COC(=O)c1cn(-c2ccccc2)nc1-c1ccc(OC)cc1` gave TRPC6 inhibitor inactive, TRPC6 activator inactive, TRPC4 agonist inactive, TRPC4 potent inactive and TRPC4 inh inactive.
COc1cc(OC)c(OC)cc1CCC(C)NCCC(c1ccccc1)c1ccccc1 (centres undefined) was read as TRPC6 inhibitor inactive, TRPC6 activator inactive, TRPC4 agonist 87*, TRPC4 potent inactive and TRPC4 inh inactive.
For O=C(N/N=C/c1cccc2ccccc12)c1ccccc1Cl the results were TRPC6 inhibitor inactive, TRPC6 activator inactive, TRPC4 agonist inactive, TRPC4 potent 10* and TRPC4 inh inactive.
For Cc1cccc(OCC(=O)N(C)CCc2ccccn2)c1 the results were TRPC6 inhibitor inactive, TRPC6 activator inactive, TRPC4 agonist 54*, TRPC4 potent inactive and TRPC4 inh inactive.
For COC(=O)c1c(NC(=O)Cn2cnc([N+](=O)[O-])n2)sc2c1CCC(C)C2 (centres undefined) the results were TRPC6 inhibitor inactive, TRPC6 activator inactive, TRPC4 agonist inactive, TRPC4 potent inactive and TRPC4 inh inactive.
For O=C(NCc1ccc(Cl)cc1)c1cc(S(=O)(=O)N2CCCCC2)c[nH]1 the results were TRPC6 inhibitor inactive, TRPC6 activator inactive, TRPC4 agonist inactive, TRPC4 potent inactive and TRPC4 inh inactive.
Screening CCCCOc1ccc(S(N)(=O)=O)cc1 returned TRPC6 inhibitor inactive, TRPC6 activator inactive, TRPC4 agonist inactive, TRPC4 potent inactive and TRPC4 inh inactive.
For Cc1ccc2c(c1)C1CN(C)CCC1N2C(=S)NC(=O)c1ccc(Br)cc1 (centres undefined) the results were TRPC6 inhibitor inactive, TRPC6 activator inactive, TRPC4 agonist inactive, TRPC4 potent 17* and TRPC4 inh inactive.
For CN(CC(=O)NCc1ccco1)S(=O)(=O)c1ccc(F)cc1 the results were TRPC6 inhibitor inactive, TRPC6 activator inactive, TRPC4 agonist inactive, TRPC4 potent inactive and TRPC4 inh inactive.
For Cc1ccc(N(C(C)C(=O)NCc2ccncc2)S(C)(=O)=O)cc1C (centres undefined) the results were TRPC6 inhibitor inactive, TRPC6 activator inactive, TRPC4 agonist inactive, TRPC4 potent inactive and TRPC4 inh inactive.
`CC(C)c1ccc(Nc2ccc(C(=O)O)cc2[N+](=O)[O-])cc1` gave TRPC6 inhibitor inactive, TRPC6 activator inactive, TRPC4 agonist inactive, TRPC4 potent inactive and TRPC4 inh inactive.
Screening Cc1cc(C)c(OCCOCCN2CCN(C)CC2)c(Cl)c1 returned TRPC6 inhibitor inactive, TRPC6 activator inactive, TRPC4 agonist inactive, TRPC4 potent inactive and TRPC4 inh inactive.
For CCCn1cc(C(=O)OCC)c(=O)c2cc(F)c(F)cc21 the results were TRPC6 inhibitor inactive, TRPC6 activator inactive, TRPC4 agonist inactive, TRPC4 potent inactive and TRPC4 inh inactive.
CCCN(CCC)CCCNC(=O)c1ccc(CS(=O)(=O)c2c(Cl)cccc2Cl)o1 was read as TRPC6 inhibitor inactive, TRPC6 activator inactive, TRPC4 agonist 79*, TRPC4 potent inactive and TRPC4 inh inactive.
CC(C)N(C)Cc1nnnn1CC(=O)N(C)Cc1cccc(Cl)c1 was read as TRPC6 inhibitor inactive, TRPC6 activator inactive, TRPC4 agonist inactive, TRPC4 potent inactive and TRPC4 inh inactive.
Screening CCOC(=O)C1(CCOc2ccccc2)CCN(Cc2cccc(OC)c2O)CC1 returned TRPC6 inhibitor inactive, TRPC6 activator inactive, TRPC4 agonist inactive, TRPC4 potent inactive and TRPC4 inh inactive.
`CN1CCN(c2ccc(Cl)cc2NC(=O)C2COc3ccccc3O2)CC1` (centres undefined) gave TRPC6 inhibitor inactive, TRPC6 activator inactive, TRPC4 agonist inactive, TRPC4 potent inactive and TRPC4 inh inactive.
COc1ccc(C2C(O)C(c3c[nH]c4ccccc34)=NN2C(=O)CCl)cc1 (centres undefined) was read as TRPC6 inhibitor inactive, TRPC6 activator inactive, TRPC4 agonist inactive, TRPC4 potent 21* and TRPC4 inh inactive.
`Cc1ccc(CNC(=O)C2CCC(=O)N(Cc3ccc(Cl)cc3)C2)cc1F` (centres undefined) gave TRPC6 inhibitor inactive, TRPC6 activator inactive, TRPC4 agonist inactive, TRPC4 potent inactive and TRPC4 inh inactive.
CN(C)C(CNc1ncnc2sc3c(c12)CCCCC3)c1ccco1 (centres undefined) was read as TRPC6 inhibitor inactive, TRPC6 activator inactive, TRPC4 agonist 76*, TRPC4 potent inactive and TRPC4 inh inactive.
`CSCC(C)N1CCC(Oc2cccc(C(=O)NCc3ccccn3)c2)CC1` (centres undefined) gave TRPC6 inhibitor -5.7*, TRPC6 activator inactive, TRPC4 agonist inactive, TRPC4 potent inactive and TRPC4 inh inactive.
Screening CCn1cc(Cl)c(C(=O)Nc2c(C)nn(Cc3c(F)c(F)c(F)c(F)c3F)c2C)n1 returned TRPC6 inhibitor inactive, TRPC6 activator inactive, TRPC4 agonist inactive, TRPC4 potent inactive and TRPC4 inh inactive.
For CC(COc1ccccc1)N1CCC(CO)(CCc2ccccc2)CC1 (centres undefined) the results were TRPC6 inhibitor inactive, TRPC6 activator inactive, TRPC4 agonist 51*, TRPC4 potent inactive and TRPC4 inh inactive.
Screening Cc1cccc(N2CC(O)(c3cccs3)[N+]3=C2CCCC3)c1 (centres undefined) returned TRPC6 inhibitor inactive, TRPC6 activator inactive, TRPC4 agonist inactive, TRPC4 potent inactive and TRPC4 inh inactive.
For Cc1ccccc1OCC(=O)Nc1ccc2[nH]ncc2c1 the results were TRPC6 inhibitor inactive, TRPC6 activator inactive, TRPC4 agonist inactive, TRPC4 potent inactive and TRPC4 inh inactive.
Screening COc1ccccc1NC(=O)C1CC(C(C)C)OC1=O (centres undefined) returned TRPC6 inhibitor inactive, TRPC6 activator inactive, TRPC4 agonist inactive, TRPC4 potent inactive and TRPC4 inh inactive.
